# Assay results pooled from the literature.
# Target: Dual specificity mitogen-activated protein kinase kinase 2 (MAP2K2, Homo sapiens, UniProt P36507)
SMILES,read-out,mode,method,concentration,endpoint,result
O=c1[nH]c2ccccc2n1C1CCN(Cc2ccc(-c3[nH]c4cc5ncnc5cc4nc3-c3ccccc3)cc2)CC1,cell-free assay,,,0.5 µM,remaining signal,86.6%
COc1ncccc1-c1cnn2ccc(N3CCN(C(=O)OC(C)C)CC3)nc12,binding,,competition with immobilised ligand,1 µM,remaining binding,91%
CC(C)(C)c1cc(C=C(C#N)C#N)cc(Br)c1O,enzyme activity,inhibitor,,0.5 µM,remaining activity,85.8%
N#CC1(c2ccccn2)CCN(Cc2cc(C(=O)O)c(=O)n3ccccc23)CC1,cell-free assay,,competition with immobilised ligand,1 µM,remaining binding,100%
COc1cc(Nc2ncc(F)c(Nc3ccc4c(n3)NC(=O)C(C)(C)O4)n2)cc(OC)c1OC,binding,,competition with immobilised ligand,10 µM,inhibition,87%
Cn1cncc1[C@@](O)(COc1ccc(C#N)cc1-c1ccc(OC(F)(F)F)cc1)c1ccc(C#N)cc1,cell-free assay,,competition with immobilised ligand,1 µM,remaining binding,74%
Cn1cc(-c2cc(F)cc(N3CCn4c(cc5c4CCCC5)C3=O)c2CO)cc(Nc2ccc(N3CCN(C4COC4)CC3)cn2)c1=O,enzyme activity,inhibitor,,0.1 µM,inhibition,11%
Cc1nn(C)cc1-c1nc2c(N3CCN(Cc4ccc(Cl)cc4)CC3)c(Cl)cnc2[nH]1,binding,,competition with immobilised ligand,1 µM,remaining binding,100%
Nc1ncc(-c2nc(N3CCOCC3)nc(N3CCOCC3)n2)c(C(F)F)n1,binding,,competition with immobilised ligand,10 µM,remaining binding,77%
Cn1cc(-c2cccc(N3CCc4c(sc5c4CC(C)(C)C5)C3=O)c2CO)cc(Nc2ccncn2)c1=O,enzyme activity,inhibitor,,1 µM,inhibition,5%
